Results from article PMC8358123 (International Journal for Parasitology: Drugs and Drug …, 2021).

Experiments:
[1] = tested on: T. cruzi Tulahuen CL2 β-galactosidase strain; experiment: In vitro activity against T. cruzi intracellular amastigotes in MRC-5SV2 cells; assay type: cell-based; details: Trypanosoma cruzi, MRC-5 SV2, 168 h, read-out: T. cruzi EC50
Summary of the method: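 Nifurtimox-sensitive Tulahuen CL2 β-galactosidase parasites infected MRC-5SV2 fibroblasts in MEM with 200 mM L-glutamine, 16.5 mM NaHCO3 and 5% inactivated FCS, at 37 °C and 5% CO2. Wells held 4×10^3 cells and 4×10^4 parasites. Test compound was given as ten 4-fold dilutions (top 64 μM, <1% DMSO) for 7 days. CPRG was then added for 4 h at 37 °C and absorbance read at 540 nm. IC50 from % reduction versus untreated-infected controls; mean ± SEM, 2–4 experiments. Benznidazole reference.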

[2] = tested on: T. b. brucei (Squib 427 strain); experiment: In vitro activity against T. b. brucei; assay type: cell-based; details: Trypanosoma brucei, read-out: T. b. bruc. EC50
[3] = tested on: T. b. rhodesiense (STIB-900 strain); experiment: In vitro activity against T. b. rhodesiense; assay type: cell-based; details: Trypanosoma brucei, read-out: T. b. rhod. EC50
Summary of the method: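 STIB-900 parasites, axenic in HMI-9 with 10% FBS at 37 °C and 5% CO2, seeded at 4×10^3 parasites/well. Test compound was given as ten 4-fold dilutions (top 64 μM, <1% DMSO). Growth period […], then resazurin added and fluorescence measured after 24 h. IC50 from a sigmoid variable-slope fit versus untreated controls; mean ± SEM, 2–4 experiments. Suramin as reference.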

[4] = MRC-5SV2 cytotoxicity; assay type: cell-based, human; details: human, MRC-5SV2 cells, MRC-5 CC50, MRC-5SV2 cells, 3 days incubation
Summary of the method: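 MRC-5SV2 cells (3×10^4 cells/mL) in MEM with Earl's salts, L-glutamine, NaHCO3 and 5% inactivated FCS, at 37 °C and 5% CO2. Exposure to test compound (ten 4-fold dilutions, top 64 μM, <1% DMSO) lasted 3 days. Resazurin was then added for 4 h at 37 °C, with fluorescence read at ex 550/em 590 nm. CC50 from % reduction relative to untreated (100%) and medium-only (0%) controls.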

[5] = PMM cytotoxicity; assay type: cell-based, mouse; details: Swiss, mouse, PMM CC50, primary peritoneal mouse macrophages

Compound	EC50 [1]	EC50 [2]	EC50 [3]	CC50 at 3 days [4]	CC50 at 5 days [5]
Cc1ncnc2c1c(F)cn2[C@@H]1O[C@H](CO)[C@@H](O)[C@H]1O [compound 6]	< 0.25 µM	0.41 µM	< 0.25 µM	0.3 µM	32 µM
Cc1ncnc2c1c(Br)cn2[C@@H]1O[C@H](CO)[C@@H](O)[C@H]1O [compound 8]	5.28 µM	> 64 µM	3.84 µM	39.6 µM	32 µM
Cc1cn([C@@H]2O[C@H](CO)[C@@H](O)[C@H]2O)c2ncnc(C)c12 [compound 9]	1.54 ± 0.52 µM	0.82 ± 0.32 µM	0.45 ± 0.08 µM	> 64 µM	> 64 µM
Cc1ncnc2c1c(SC(F)(F)F)cn2[C@@H]1O[C@H](CO)[C@@H](O)[C@H]1O [compound 11]	30.9 µM	> 64 µM	> 64 µM	–	> 64 µM
C=Cc1cn([C@@H]2O[C@H](CO)[C@@H](O)[C@H]2O)c2ncnc(C)c12 [compound 12]	6.95 ± 1.29 µM	2.73 ± 0.28 µM	2.2 ± 0.11 µM	> 64 µM	> 64 µM
C=C(C)c1cn([C@@H]2O[C@H](CO)[C@@H](O)[C@H]2O)c2ncnc(C)c12 [compound 14]	5.04 µM	0.5 µM	< 0.25 µM	1.49 µM	> 64 µM
Cc1ncnc2c1c(C(C)C)cn2[C@@H]1O[C@H](CO)[C@@H](O)[C@H]1O [compound 15]	29.1 µM	0.67 µM	0.51 µM	0.3 µM	> 64 µM
Cc1ncnc2c1c(C1=CCCC1)cn2[C@@H]1O[C@H](CO)[C@@H](O)[C@H]1O [compound 16]	> 64 µM	> 64 µM	> 64 µM	> 64 µM	> 64 µM
Cc1ncnc2c1c(C1CCCC1)cn2[C@@H]1O[C@H](CO)[C@@H](O)[C@H]1O [compound 17]	48.9 µM	> 64 µM	53.6 µM	> 64 µM	> 64 µM
Cc1ncnc2c1c(C1=CCCCC1)cn2[C@@H]1O[C@H](CO)[C@@H](O)[C@H]1O [compound 18]	> 64 µM	> 64 µM	> 64 µM	> 64 µM	> 64 µM
Cc1ncnc2c1c(C1CCCCC1)cn2[C@@H]1O[C@H](CO)[C@@H](O)[C@H]1O [compound 19]	> 64 µM	> 64 µM	> 64 µM	> 64 µM	> 64 µM
Cc1ncnc2c1c(C1=CCOCC1)cn2[C@@H]1O[C@H](CO)[C@@H](O)[C@H]1O [compound 20]	2.87 ± 0.28 µM	12.3 ± 2.45 µM	9.75 ± 0.02 µM	> 64 µM	> 64 µM
Cc1ncnc2c1c(C1CCOCC1)cn2[C@@H]1O[C@H](CO)[C@@H](O)[C@H]1O [compound 21]	3.98 ± 0.94 µM	15.1 ± 1.02 µM	12 ± 1.75 µM	> 64 µM	> 64 µM
Cc1ncnc2c1c(-c1ccccc1)cn2[C@@H]1O[C@H](CO)[C@@H](O)[C@H]1O [compound 24]	40.3 µM	> 64 µM	> 64 µM	> 64 µM	> 64 µM
CCCC#Cc1cn([C@@H]2O[C@H](CO)[C@@H](O)[C@H]2O)c2ncnc(C)c12 [compound 25]	20.4 ± 0.39 µM	0.89 ± 0.21 µM	0.37 ± 0.08 µM	> 64 µM	> 64 µM
CCCCCc1cn([C@@H]2O[C@H](CO)[C@@H](O)[C@H]2O)c2ncnc(C)c12 [compound 26]	> 64 µM	> 64 µM	> 64 µM	> 64 µM	> 64 µM
CCCCC#Cc1cn([C@@H]2O[C@H](CO)[C@@H](O)[C@H]2O)c2ncnc(C)c12 [compound 27]	2.08 µM	0.52 µM	1.19 µM	7.58 µM	8 µM
CCCCCCc1cn([C@@H]2O[C@H](CO)[C@@H](O)[C@H]2O)c2ncnc(C)c12 [compound 28]	42.1 µM	> 64 µM	> 64 µM	> 64 µM	> 64 µM
CC(C)=Cc1cn([C@@H]2O[C@H](CO)[C@@H](O)[C@H]2O)c2ncnc(C)c12 [compound 29]	> 64 µM	> 64 µM	> 64 µM	> 64 µM	> 64 µM
Cc1ncnc2c1c(CC(C)C)cn2[C@@H]1O[C@H](CO)[C@@H](O)[C@H]1O [compound 30]	> 64 µM	> 64 µM	> 64 µM	> 64 µM	> 64 µM
Cc1ncnc2c1c(C#CC(C)C)cn2[C@@H]1O[C@H](CO)[C@@H](O)[C@H]1O [compound 31]	> 64 µM	23.5 µM	16 µM	> 64 µM	> 64 µM
Cc1ncnc2c1c(CCC(C)C)cn2[C@@H]1O[C@H](CO)[C@@H](O)[C@H]1O [compound 32]	> 64 µM	> 64 µM	4 µM	> 64 µM	> 64 µM
Cc1ncnc2c1c(C#CC1CC1)cn2[C@@H]1O[C@H](CO)[C@@H](O)[C@H]1O [compound 33]	4.59 ± 0.89 µM	1.36 ± 0.41 µM	0.34 ± 0.11 µM	27.5 ± 19 µM	> 64 µM
Cc1ncnc2c1c(CCC1CC1)cn2[C@@H]1O[C@H](CO)[C@@H](O)[C@H]1O [compound 34]	> 64 µM	> 64 µM	> 64 µM	> 64 µM	> 64 µM
Cc1ncnc2c1c(/C=C/c1ccccc1)cn2[C@@H]1O[C@H](CO)[C@@H](O)[C@H]1O [compound 35]	1.94 ± 0.09 µM	6.19 ± 0.57 µM	4.54 ± 0.93 µM	26.6 ± 1.42 µM	32 µM
Cc1ncnc2c1c(CCc1ccccc1)cn2[C@@H]1O[C@H](CO)[C@@H](O)[C@H]1O [compound 36]	40.3 µM	> 64 µM	38.7 µM	> 64 µM	> 64 µM
CCc1cn([C@@H]2O[C@H](CO)[C@@H](O)[C@H]2O)c2ncnc(CC)c12 [compound 37]	> 64 µM	2.03 µM	2.02 µM	20.2 µM	> 64 µM
CCc1cn([C@@H]2O[C@H](CO)[C@@H](O)[C@H]2O)c2ncncc12 [compound 38]	5.38 µM	1.54 µM	1.73 µM	> 64 µM	> 64 µM
CCc1cn([C@@H]2O[C@H](CO)[C@@H](O)[C@H]2O)c2nc[nH]c(=O)c12 [compound 40]	> 64 µM	48.5 µM	40.3 µM	> 64 µM	> 64 µM
